What was measured:
[1] = system: Trypanosoma brucei brucei; experiment: Antitrypanosomal activity against blood stream form of Trypanosoma brucei brucei 427 assessed as parasite growth inhibition incubated for 48 hrs by alamar blue dye based assay; type: functional, organism-based; details: Trypanosoma brucei, 427, 48 h
How it was run: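 Bloodstream-form BSF 427 parasites in HMI-9 with 10% heat-inactivated FBS and penicillin/streptomycin, 37 °C, 5% CO₂; 10 000 cells/well initial inoculum; serial 3-fold dilutions in triplicate; Alamar Blue read at 48 h. Pentamidine control.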

[2] = Cytotoxicity against human WIL2-NS cells assessed as reduction in cell viability after 48 hrs by alamar blue dye based assay
How it was run: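 CRL-8155 lymphocytic cells in RPMI with 10% heat-inactivated FBS, 2 mM L-glutamine, 0.4 mM sodium pyruvate, penicillin/streptomycin, 37 °C, 5% CO₂; 30 000 cells/well; quadruplicate serial 3-fold dilutions from 50 µM (or 25 µM); AlamarBlue at 48 h, 50 µM quinacrine as background; percent inhibition versus untreated wells; single experiment.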

[3] = Cytotoxicity against human HepG2 cells assessed as reduction in cell viability after 48 hrs by alamar blue dye based assay
[4] = molecular target: T1, Methionine--tRNA ligase, mitochondrial (Homo sapiens, UniProt Q96GW9); experiment: Inhibition of mitochondrial MetRS-mediated mitochondrial protein synthesis in human HepG2 cells measured after 6 days by ELISA; type: cell-based
T1 sequence (Q96GW9 whole entry): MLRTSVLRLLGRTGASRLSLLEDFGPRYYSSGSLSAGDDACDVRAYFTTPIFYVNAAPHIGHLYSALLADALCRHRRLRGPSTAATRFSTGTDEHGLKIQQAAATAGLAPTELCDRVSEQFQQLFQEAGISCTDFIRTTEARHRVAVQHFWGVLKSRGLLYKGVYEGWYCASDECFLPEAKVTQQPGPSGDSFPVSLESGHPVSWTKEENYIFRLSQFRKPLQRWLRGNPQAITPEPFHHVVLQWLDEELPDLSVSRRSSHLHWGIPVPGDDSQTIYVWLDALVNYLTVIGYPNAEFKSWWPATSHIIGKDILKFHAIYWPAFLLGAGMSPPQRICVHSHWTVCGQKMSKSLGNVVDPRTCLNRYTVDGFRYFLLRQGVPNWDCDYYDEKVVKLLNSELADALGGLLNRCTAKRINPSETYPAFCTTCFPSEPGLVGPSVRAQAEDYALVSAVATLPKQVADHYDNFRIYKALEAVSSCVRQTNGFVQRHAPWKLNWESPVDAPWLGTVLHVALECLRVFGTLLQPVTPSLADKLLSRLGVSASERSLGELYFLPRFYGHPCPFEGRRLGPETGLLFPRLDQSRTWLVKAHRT
How it was run: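 HepG2 seeded 6000 cells/well on collagen-coated plates, grown 24 h in DMEM/F12 with 10% FBS, pyruvate, antibiotics; then serial 3-fold dilutions from 25 µM in duplicate, 6 days at 37 °C, medium with compound refreshed every 48 h; paraformaldehyde-fixed, COX-1 quantified by in-cell ELISA. Chloramphenicol control.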

[5] = system: mitochondrial MetRS (mitochondrial protein synthesis); experiment: Selectivity index, ratio of EC50 for inhibition of mitochondrial MetRS-mediated mitochondrial protein synthesis in human HepG2 cells to EC50 for antitrypanosomal activity against blood stream form of Trypanosoma brucei brucei 427; type: toxicity, cell-based; details: read-out: Ratio EC50
[6] = Ratio of drug level in brain to plasma in Swiss Webster mouse at 5 mg/kg, ip measured after 60 mins by LC-MS analysis; type: ADME, organism-based; details: 1 h
How it was run: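 Swiss Webster mice, triplicate, 5 mg kg⁻¹ IP in 7% Tween80, 5% DMSO, 3% EtOH in saline; plasma and brain collected 1 h post-dose; brain homogenized in water, extracts measured by LC-MS/MS; brain levels corrected for 3% v/w blood content.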

[7] = Inhibition of recombinant N-terminal His6-tagged trypanosoma brucei brucei 427 Methionyl-tRNA synthetase (237 to 773 residues) expressed in Escherichia coli assessed as ATP depletion using L-methionine and tRNA as substrate by Kinase-Glo luminescence assay

| Structure (SMILES) | EC50 [1] | EC50 [4] | BPR [6] | CC50 at 48 h [2] | CC50 at 48 h [3] | selectivity ratio [5] | IC50 [7] |
| --- | --- | --- | --- | --- | --- | --- | --- |
| Clc1ccc(-c2cccc3nc(Cc4nc5nc(Cl)ccc5[nH]4)cn23)c(Cl)c1 | 64 nM | – | – | 16100 nM | 43200 nM | – | – |
| CCn1c(Cc2ccc(Cl)cc2Cl)cn(Cc2nc3cc(C)ccc3[nH]2)c1=O | 110 nM | – | – | > 50000 nM | > 50000 nM | – | – |
| O=c1[nH]c(Cc2ccc(Cl)cc2Cl)cn1Cc1nc2ccccc2[nH]1 | 350 nM | – | – | – | – | – | < 40 nM |
| Cc1ccc(-c2cccc3nc(Cc4nc5nc(Cl)ccc5[nH]4)cn23)c(Cl)c1 | > 2000 nM | – | – | – | – | – | – |
| COc1ccc(-c2cncc3nc(Cc4nc5nc(Cl)ccc5[nH]4)cn23)c(Cl)c1 | 32 nM | – | – | > 50000 nM | > 50000 nM | – | – |
| Clc1cc(Cl)cc(-c2cccc3nc(Cc4nc5nc(Cl)ccc5[nH]4)cn23)c1 | 196 nM | – | – | – | – | – | – |
| CCn1c(Cc2ccc(Cl)cc2Cl)cn(Cc2nc3cc(C(F)(F)F)ccc3[nH]2)c1=O | > 2000 nM | – | – | > 50000 nM | > 50000 nM | – | – |
| COc1ccc(-c2cccc3nc(Cc4nc5nc(F)ccc5[nH]4)cn23)c(Cl)c1 | 59 nM | – | – | 15700 nM | > 50000 nM | – | – |
| O=C(N[C@H](CO)[C@H](O)c1ccc([N+](=O)[O-])cc1)C(Cl)Cl [CHLORAMPHENICOL] | – | 7900 nM | – | – | – | – | – |
| COc1ccc(-c2cccn3cc(Cc4nc5nc(Cl)ccc5[nH]4)nc23)c(Cl)c1 | > 2000 nM | – | – | – | – | – | – |
| COc1ccc(-c2nccn3c(=O)n(Cc4nc5nc(Cl)ccc5[nH]4)cc23)c(Cl)c1 | 31 nM | – | – | > 50000 nM | > 50000 nM | – | – |
| FC(F)(F)c1ccc(-c2cccc3nc(Cc4nc5nc(Cl)ccc5[nH]4)cn23)c(Cl)c1 | 1780 nM | – | – | – | – | – | – |
| CCn1c(Cc2ccc(Cl)cc2Cl)cn(Cc2nc3cnccc3[nH]2)c1=O | 390 nM | – | – | > 50000 nM | > 50000 nM | – | – |
| CCN(CC)CCCC(C)Nc1c2ccc(Cl)cc2nc2ccc(OC)cc12 (configuration not stated) [QUINACRINE] | – | – | – | 4800 nM | 7600 nM | – | – |
| CCOc1ccc(-c2cccc3nc(Cc4nc5nc(Cl)ccc5[nH]4)cn23)c(Cl)c1 | 1900 nM | – | – | – | – | – | – |
| CCn1c(Cc2ccc(Cl)cc2Cl)cn(Cc2nc3c(Cl)cc(Cl)cc3[nH]2)c1=O | 1600 nM | – | – | 38200 nM | 43700 nM | – | – |
| CCn1c(Cc2ccc(Cl)cc2Cl)cn(Cc2nc3cc(Cl)c(Cl)cc3[nH]2)c1=O | 660 nM | – | – | 31600 nM | 31300 nM | – | – |
| CCn1c(Cc2ccc(Cl)cc2Cl)cn(Cc2nc3ccccc3[nH]2)c1=O | 40 nM | – | – | > 50000 nM | > 50000 nM | – | – |
| CCn1c(Cc2ccc(Cl)cc2Cl)cn(Cc2nc3ccccc3o2)c1=O | > 2000 nM | – | – | > 50000 nM | > 50000 nM | – | – |
| CCn1c(Cc2ccc(Cl)cc2Cl)cn(Cc2nc3c(Cl)cccc3[nH]2)c1=O | 210 nM | – | – | > 50000 nM | > 50000 nM | – | – |
| CCn1c(Cc2ccc(Cl)cc2Cl)cn(Cc2nc3cc(Cl)ccc3[nH]2)c1=O | 69 nM | – | – | 27100 nM | 45300 nM | – | – |
| CCn1c(Cc2ccc(Cl)cc2Cl)cn(Cc2nc3cc(Cl)c(F)cc3[nH]2)c1=O | 220 nM | – | – | 20900 nM | 29800 nM | – | – |

Continued, in another order:

| EC50 [1] | EC50 [4] | BPR [6] | Structure (SMILES) | CC50 at 48 h [2] | CC50 at 48 h [3] | selectivity ratio [5] | IC50 [7] |
| --- | --- | --- | --- | --- | --- | --- | --- |
| 2.3 nM | – | – | CC(C)n1c(Cc2ccc(Cl)cc2Cl)cn(Cc2nc3nc(F)ccc3[nH]2)c1=O | > 50000 nM | > 50000 nM | – | – |
| 1.8 nM | 75 nM | 0% | CCn1c(Cc2ccc(OC)cc2Cl)cn(Cc2nc3nc(F)ccc3[nH]2)c1=O | > 50000 nM | > 50000 nM | 42 | – |
| 16 nM | – | – | O=c1n(Cc2nc3nc(F)ccc3[nH]2)cc(Cc2ccc(Cl)cc2Cl)n1C1CCCCC1 | 30400 nM | 33200 nM | – | – |
| 17 nM | – | – | CCn1c(Cc2ccc(Cl)cc2Cl)cn(Cc2nc3ncccc3[nH]2)c1=O | > 50000 nM | > 50000 nM | – | – |
| 31 nM | – | – | CCn1c(Cc2ccc(Cl)cc2Cl)cn(Cc2nc3c(F)cccc3[nH]2)c1=O | 45000 nM | > 50000 nM | – | – |
| 1.6 nM | 42 nM | 9.6% | CCn1c(Cc2ccc(Cl)cc2Cl)cn(Cc2nc3nc(Cl)ccc3[nH]2)c1=O | > 50000 nM | > 50000 nM | 26 | – |
| 5.1 nM | 195 nM | 5.5% | CCCn1c(Cc2ccc(Cl)cc2Cl)cn(Cc2nc3nc(F)ccc3[nH]2)c1=O | > 50000 nM | > 50000 nM | 38 | – |
| 24 nM | – | – | COc1ccc(-c2cccc3nc(Cc4nc5nc(Cl)ccc5[nH]4)cn23)c(Cl)c1 | 13000 nM | > 50000 nM | – | – |
| 4.6 nM | – | – | O=c1n(Cc2nc3nc(F)ccc3[nH]2)cc(Cc2ccc(Cl)cc2Cl)n1CC1(O)CCOCC1 | > 50000 nM | > 50000 nM | – | – |
| 7.2 nM | 316 nM | 0% | COc1cc(Cl)c(-c2cccc3nc(Cc4nc5nc(F)ccc5[nH]4)cn23)cc1OC | > 25000 nM | > 25000 nM | 45 | – |
| 26 nM | – | – | CCn1c(Cc2ccc(Cl)cc2Cl)cn(Cc2nc3c(F)c(F)ccc3[nH]2)c1=O | 41000 nM | 40600 nM | – | – |
| 1 nM | 39 nM | 0% | CCn1c(Cc2ccc(OC)cc2Cl)cn(Cc2nc3nc(Cl)ccc3[nH]2)c1=O | > 50000 nM | > 50000 nM | 39 | – |
| 3.4 nM | 290 nM | 0.1% | CCn1c(Cc2ccc(Cl)cc2Cl)cn(Cc2nc3nc(F)ccc3[nH]2)c1=O | > 50000 nM | > 50000 nM | 85 | – |
| 1.7 nM | – | – | N=C(N)c1ccc(OCCCCCOc2ccc(C(=N)N)cc2)cc1 [PENTAMIDINE] | – | – | – | – |
| ≤ 0.9 nM | – | – | CCCn1c(Cc2ccc(Cl)cc2Cl)cn(Cc2nc3nc(Cl)ccc3[nH]2)c1=O | 37800 nM | 26400 nM | – | – |
| 5.9 nM | 175 nM | 0% | O=c1n(Cc2nc3nc(F)ccc3[nH]2)cc(Cc2ccc(Cl)cc2Cl)n1CC(F)F | 33300 nM | > 50000 nM | 30 | – |
| 3.5 nM | 507 nM | 0% | COc1cc(-c2cccc3nc(Cc4nc5nc(Cl)ccc5[nH]4)cn23)c(Cl)cc1Cl | 9500 nM | > 50000 nM | 145 | – |
| 3.1 nM | 478 nM | 0.5% | COc1cc(Cl)c(-c2cccc3nc(Cc4nc5nc(Cl)ccc5[nH]4)cn23)cc1OC | 19000 nM | 28200 nM | 154 | – |
| 8.4 nM | 1750 nM | 0.6% | COc1cc(-c2cccc3nc(Cc4nc5nc(F)ccc5[nH]4)cn23)c(Cl)cc1Cl | 10400 nM | > 50000 nM | 203 | – |
| 3 nM | – | – | O=c1n(Cc2nc3nc(F)ccc3[nH]2)cc(Cc2ccc(Cl)cc2Cl)n1CC1CCOCC1 | > 50000 nM | > 50000 nM | – | – |
| 3.6 nM | – | – | COc1ccc(Cc2cn(Cc3nc4nc(Cl)ccc4[nH]3)c(=O)n2CC(F)F)c(Cl)c1 | > 50000 nM | > 50000 nM | – | – |
| 3 nM | 430 nM | 0% | O=c1n(Cc2nc3nc(Cl)ccc3[nH]2)cc(Cc2ccc(Cl)cc2Cl)n1CC(F)F | > 50000 nM | > 50000 nM | 143 | – |
| 5.8 nM | – | – | O=c1n(Cc2nc3nc(F)ccc3[nH]2)cc(Cc2ccc(Cl)cc2Cl)n1C1CCOCC1 | > 50000 nM | > 50000 nM | – | – |
